“Also recorded” adds a separate entry of the source.

For assay [1], the system named is PAK1. The experiment in a line: PAK1 activation. The note with it: PC3M cells, 1 uM, 16 h. It counts as cell-based. The method in brief:
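PC3M cells serum-deprived and either treated with test compound (1 uM) or left untreated for 16 h. They were then left unstimulated or briefly stimulated with HGF (50 ng/mL) for set times. Lysates run on SDS-PAGE and immunoblotted with anti-phospho-PAK1 antibody, with total PAK1 immunoblot as loading control.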

The subject of assay [2] is PAK1. The experiment in a line: PAK1 nuclear translocation. Format: cell-based. The note with it: PC3M cells, 16 h, relative to nuclear CREB. An outline of the steps: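 PC3M cells treated with test compound for 16 h. Nuclear extracts prepared in high-salt buffer, resolved by SDS-PAGE and immunoblotted for PAK1, with CREB immunoblotted as reference.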
For the next assay, the system named is MDCK cells. The assay can be described thus: Lamellipodia formation at wound edge, phalloidin staining, MDCK. It counts as cell-based, canine. Conditions: HGF + 1 uM compound.
Another assay concerns cell motility. Conditions: cited from earlier work.
Assay [3] deals with Grb2 and focal adhesion kinase (FAK). The note with it: treatment of cells; cited from earlier work.
Assay [4] relates to PC3M cells. The experiment in a line: Cell migration in modified Boyden chambers, HGF-stimulated. Format: cell-based. The note with it: HGF 50 ng/ml. An outline of the steps:
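PC3M cells pretreated with test compound for 24 h, then seeded at 200,000 cells per modified Boyden chamber. Migration stimulated with recombinant human HGF (50 ng/ml), with unstimulated cells run in parallel. Migrated cells counted by light microscopy in four fields (1 × 1.4 mm) per well, triplicate wells per condition. Means expressed as percent maximum ± standard deviation, with a dose-response series.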

A further assay has as its system tumor metastasis. Conditions: cited from earlier work.
In assay [5] the test system is PC3M cells. The experiment in a line: Lamellipodia formation at wound edge, phalloidin staining, PC3M. Conditions: HGF + 1 uM compound. Format: cell-based.
The next assay has as its system angiogenesis. Conditions: cited from earlier work.
Another assay deals with Biotin-Grb2 SH2 domain (Homo sapiens, UniProt P62993). The assay can be described thus: SPR direct binding, streptavidin-captured biotin-Grb2 SH2 domain. The note with it: Biotin-Grb2, SA capture; reference line of the ratio.
Sequence of Biotin-Grb2 SH2 domain (P62993 60-152 limits assumed): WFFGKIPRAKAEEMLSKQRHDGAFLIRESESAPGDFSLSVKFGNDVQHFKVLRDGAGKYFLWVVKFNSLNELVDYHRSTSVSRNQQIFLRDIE
The subject of assay [6] is Grb2-EGFR and Grb2-c-Met interactions. The note with it: co-immunoprecipitation; cited from earlier work.
In another assay the target is Grb2 SH2 domain (Homo sapiens, UniProt P62993). The experiment in a line: SPR direct binding, amine-coupled Grb2 SH2 domain. The note with it: for Ratio: Grb2, amine coupling, affinity relative to compound 2.
Sequence of Grb2 SH2 domain (P62993 60-152 limits assumed): as above
A further assay deals with Grb2 (Homo sapiens, UniProt P62993). It counts as binding. Conditions: SK-LMS-1 lysate; for Capture of Grb2 on compound-conjugated SA beads (anti-Grb2 immunoblot): compound 3 uM, washes 150-500 mM NaCl. An outline of the steps: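 SK-LMS-1 cells serum-deprived 16 h, stimulated with recombinant human HGF (25 ng/ml) for 20 min and lysed in cold non-ionic detergent buffer. Biotinylated test compound (3 uM) incubated with lysate 1 h on ice. Streptavidin beads then mixed in 1 h at 4°C and washed 5 times in lysis buffer with increasing NaCl (150–500 mM). Read-out: SDS-PAGE and anti-Grb2 immunoblot.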
Sequence of Grb2 (P62993 whole entry): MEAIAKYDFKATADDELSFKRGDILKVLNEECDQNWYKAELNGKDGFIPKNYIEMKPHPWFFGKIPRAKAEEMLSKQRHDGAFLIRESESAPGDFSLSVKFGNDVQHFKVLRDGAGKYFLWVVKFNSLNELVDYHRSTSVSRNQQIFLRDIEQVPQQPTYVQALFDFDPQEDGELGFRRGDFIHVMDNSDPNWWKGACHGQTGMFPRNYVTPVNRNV
A general note: A western blot detects proteins with antibodies after separation by electrophoresis.

In assay [7] the test system is proteins of SK-LMS-1 cell lysates. Format: binding, human. The note with it: cell lysates; two or more unique peptides observed. The method in brief: (§1)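 Biotinylated test compound captured proteins from HGF-stimulated (25 ng/ml, 20 min) SK-LMS-1 detergent lysate on streptavidin beads, washed with 150–500 mM NaCl. Beads exchanged into 100 mM ammonium bicarbonate, reduced (10 mM DTT, 1 h, 51°C), alkylated (55 mM iodoacetamide, 45 min, 25°C) and trypsin-digested 6 h at 25°C. Acidified peptides analysed by nLC-ESI-MS/MS (ion trap, top-seven data-dependent) and searched against human NCBI database.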

Assay [8] addresses proteins of SK-LMS-1 cell lysates (Homo sapiens, UniProt P62993). It counts as binding. The note with it: compound-conjugated SA beads, cell extracts. The method in brief: as §1

Sequence of proteins of SK-LMS-1 cell lysates (Homo sapiens, UniProt P62993) (P62993 whole entry): as above

Regarding `NC(=O)C[C@H](NC(=O)C1(NC(=O)[C@H](Cc2ccc(C(C(=O)O)C(=O)O)cc2)NC(=O)C(=O)O)CCCCC1)C(=O)NCCCc1cccc2ccccc12` [Compound 1], the “Steady state level of PAK1 autophosphorylation” value with PAK1 [1] (no HGF) is recorded as “little effect”. The “HGF-stimulated PAK1 activation” value with PAK1 [1] (then HGF 50 ng/mL) is given as “completely inhibited”. For the same compound, the PAK1 nuclear translocation entry with PAK1 [2] is “decreased PAK1 nuclear translocation”. Moreover, the “Lamellipodia extension into the wound” value with MDCK cells was “significantly reduced the area and distance that lamellipodia extended into the wound”. The Cell motility entry in the assay on cell motility was “blocks cell motility in a dose dependent fashion; also recorded: can inhibit cell motility”. Besides, the “HGF-stimulated physical association between Grb2 and FAK” value in assay [3] is “disrupts HGF-stimulated physical association between Grb2 and focal adhesion kinase (FAK)”. Further, in the assay on PC3M cells [4], the “Inhibition of cell migration (in words)” value is recorded as “Inhibition of cell migration”. Also, the “Tumor metastasis in vivo” value with tumor metastasis was “inhibit”. In the assay with PC3M cells [5], the “Actin reorganization and lamellipodia formation (phalloidin staining)” value is reported as “markedly reduced phalloidin staining at the leading edge”. In addition, the Angiogenesis result with angiogenesis was “inhibit”. The Ratio at Biotin-Grb2 SH2 domain was 1. Moreover, the “Grb2-EGFR and Grb2-c-Met interactions” value in [6] was “able to disrupt Grb2-EGFR and Grb2-c-Met interactions”.
On to `NC(=O)C[C@H](NC(=O)C1(NC(=O)[C@H](Cc2ccc(C(C(=O)O)C(=O)O)cc2)NC(=O)C(=O)O)CCCCC1)C(=O)NCCCc1cccc2c(O)cccc12` [Compound 2, 2-{4-[2-(1-(1S)-{2-Carbamoyl-1-[3-(5-hydroxy-naphthalen-1-yl)-propylcarbamoyl]-ethylcarbamoyl}-cyclohexylcarbamoyl)-2-(2S)-(oxalyl-amino)-ethyl]-phenyl}-malonic acid], for which the Ratio at Grb2 SH2 domain and on Biotin-Grb2 SH2 domain was 1 throughout.
Regarding `NC(=O)C[C@H](NC(=O)C1(NC(=O)[C@H](Cc2ccc(C(C(=O)O)C(=O)O)cc2)NC(=O)C(=O)O)CCCCC1)C(=O)NCCCc1cccc2c(OC(=O)CCCCCNC(=O)CCCC[C@@H]3SC[C@@H]4NC(=O)N[C@@H]43)cccc12` [Compound 3], the “Capture of Grb2 SH3 domain-associated proteins (immunoblot)” value on Grb2 (SA-bound compound) is “revealed the presence of Nck1, Nck2, Gab1 and Sos1”. For the same compound, at Grb2, the “Capture of Grb2 on compound-conjugated SA beads (anti-Grb2 immunoblot)” value was “Grb2 was clearly retained”. Further, the “Protein Name (identified by mass spectrometry, captured by streptavidin-immobilized 3, but not by streptavidin-immobilized 4)” value in assay [7] is “histone H2B family ^b; also recorded: ribosomal protein S23; also recorded: ribosomal protein L17; also recorded: ribosomal protein S17; also recorded: pyruvate kinase 3 ^a”. Moreover, the “Capture of Grb2 tryptic peptides (ESI-MS/MS)” value in assay [8] is “captured by compound 3-conjugated SA beads”. Also, the “Inhibition of cell migration (in words)” value in the assay with PC3M cells [4] is “significant and potent inhibition of migration”. Moreover, the Ratio on Grb2 SH2 domain was determined as 3.
For the compound `NC(=O)C[C@H](NC(=O)C1(NC(=O)[C@H](Cc2ccc(O)cc2)NC(=O)C(=O)O)CCCCC1)C(=O)NCCCc1cccc2c(OC(=O)CCCCCNC(=O)CCCC[C@@H]3SC[C@@H]4NC(=O)N[C@@H]43)cccc12` [Compound 4, (4R,5S,6S)-6-[5-(2-Oxo-hexahydro-thieno[3,4-d]imidazol-6-yl)-pentanoylamino]-hexanoic acid 5-{3-[3-carbamoyl-2-({1-[3-(4-hydroxy-phenyl)-2-(oxylyl-amino)-propionylamino]-cyclohexylcarbonyl}-amino)-propionylamino]-propyl}-naphthalen-1-yl ester], on Grb2, the “Capture of Grb2 on compound-conjugated SA beads (anti-Grb2 immunoblot)” value is “did not capture Grb2”. Moreover, the “Capture of Grb2 tryptic peptides (ESI-MS/MS)” value in assay [8] is recorded as “not by compound 4-conjugated beads”. Moreover, the “Inhibition of cell migration (in words)” value with PC3M cells [4] is “No inhibition of cell migration”. Also, the “Grb2 SH2 domain binding affinity (in words)” value on Grb2 SH2 domain (assay not stated) is “very poor Grb2 SH2 domain binding affinity”.

(Values after publication PMC2651228 (Journal of medicinal chemistry, 2008).)
